PMC10585311 (Saudi Pharmaceutical Journal : SPJ, 2023)

Key:
[1] = system: Aspergillus flavus; assay: Mycelial growth inhibition, poisoned food technique; assay type: cell-based; details: in DMSO (20 μg/μL)
[2] = system: S. aureus; assay: Disc diffusion antibacterial screening; assay type: cell-based; details: S. aureus (G + ve)
How it was run: (§1)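 Disc diffusion on standard nutrient agar as the basal medium. Values are from triplicate experiments. Significance was set at p < 0.05.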

[3] = system: B. subtilis; assay: Disc diffusion antibacterial screening; assay type: cell-based, Bacillus subtilis; details: B. subtilis (G + ve)
How it was run: as §1

[4] = system: E. coli; assay: Disc diffusion antibacterial screening; assay type: cell-based, Escherichia coli; details: E. coli (G–ve)
How it was run: as §1

[5] = system: Aspergillus niger; assay: Mycelial growth inhibition, poisoned food technique; assay type: cell-based; details: in DMSO (20 μg/μL)
[6] = system: tested bacteria; assay: Disc diffusion antibacterial screening, overall statements; assay type: cell-based
How it was run: as §1

[7] = system: brine shrimp nauplii; assay: Brine shrimp lethality assay; assay type: in vivo; details: for percentage of dead shrimp (deaths): after 24 and 48 h
How it was run: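 Brine shrimp lethality assay. Test compounds were dissolved in DMSO and made up at four levels. Each vial held 5 mL NaCl solution and one of four sample levels (A–D: 4, 8, 16, 32). Each vial received 10 nauplii, with triplicate vials per level. Mortality was scored at each level and averaged as percent.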

[8] = system: B. cereus; assay: Disc diffusion antibacterial screening; assay type: cell-based, Bacillus cereus
How it was run: as §1

[9] = system: S. typhi; assay: Disc diffusion antibacterial screening; assay type: cell-based, Salmonella typhi; details: S. typhi (G–ve)
How it was run: as §1

[10] = system: P. aeruginosa; assay: Disc diffusion antibacterial screening; assay type: cell-based, Pseudomonas aeruginosa; details: P. aeruginosa (G–ve)
How it was run: as §1

Row | Compound | Percent inhibition of fungal mycelial growth [1] | Diameter of Inhibition Zones [2] | Diameter of Inhibition Zones [3] | Diameter of Inhibition Zones [4] | Percent inhibition of fungal mycelial growth [5] | antibacterial activity ([6]; all tested bacteria) | toxicity to brine shrimp [7] | zone of inhibition [8] | percentage of dead shrimp (deaths) [7] | Diameter of Inhibition Zones [9] | Diameter of Inhibition Zones [10] | inhibitory activity ([6]; tested gram-positive bacteria)
1 | COc1ccc(C(=O)OC[C@H]2O[C@H](OC)[C@H](O)[C@@H](O)[C@@H]2O)cc1 [Compound 7, Methyl 6-O-(4-methoxybenzoyl)-α-D-glucopyranoside] | 35.38 ± 0.32% | 10 ± 0.1 mm | *12 ± 0.2 mm | 9 ± 0.4 mm | 48.40 ± 0.22% |  |  |  |  |  |  | 
2 | CO[C@H]1O[C@H](CO)[C@@H](O)[C@H](O)[C@H]1O [Compound 1, methyl α-D-glucopyranoside, reference compound] |  |  |  |  |  | did not show any antibacterial activity |  |  |  |  |  | 
3 | C[C@@H]1[C@H](O)[C@@H](C)/C=C/C=C/CC/C=C/C=C/C=C/C=C/C(O[C@H]2O[C@H](C)[C@@H](O)[C@H](N)[C@@H]2O)CC2O[C@](O)(CC(O)C(O)CCC(O)CC(O)CC(O)CC(=O)O[C@H]1C)CC(O)C2C(=O)O (stereo partly drawn) [Nystatin, reference compound] | **63.10 ± 0.09% |  |  |  | **66.40 ± 0.05% |  |  |  |  |  |  | 
4 | CCCCCCCCCCCC(=O)O[C@@H]1[C@@H](OC(=O)CCCCCCCCCCC)[C@@H](OC)O[C@H](COC(=O)c2ccc(OC)cc2)[C@H]1OC(=O)CCCCCCCCCCC [Compound 8, Methyl 2,3,4-tri-O-lauroyl-6-O-(4-methoxybenzoyl)-α-D-glucopyranoside] | *63.31 ± 0.51% | 11 ± 0.2 mm | 9 ± 0.3 mm | 10 ± 0.1 mm | *66.41 ± 0.37% |  | less toxic |  |  |  |  | 
5 | CO[C@H]1O[C@H](COC(c2ccccc2)(c2ccccc2)c2ccccc2)[C@@H](OC(=O)c2ccc(C(C)(C)C)cc2)[C@H](OC(=O)c2ccc(C(C)(C)C)cc2)[C@H]1OC(=O)c1ccc(C(C)(C)C)cc1 [Compound 5, Methyl 2,3,4-tri-O-(4-t-butylbenzoyl)-6-O-(triphenylmethyl)-α-D-glucopyranoside] | *59.54 ± 0.14% | *17 ± 0.1 mm |  | *15 ± 0.2 mm |  |  |  | 17 ± 0.1 mm | 48.21% | 10 ± 0.4 mm |  | 
6 | CO[C@H]1O[C@H](COC(c2ccccc2)(c2ccccc2)c2ccccc2)[C@@H](O)[C@H](O)[C@H]1O [Compound 2, Methyl 6-O-(triphenylmethyl)-α-D-glucopyranoside] | 33.33% |  | 8 ± 0.5 mm | 9 ± 0.2 mm | 36.43% |  |  |  | 32.11% |  | 9 ± 0.1 mm | 
7 | CC[C@H]1OC(=O)[C@H](C)[C@@H](O[C@H]2C[C@@](C)(OC)[C@@H](O)[C@H](C)O2)[C@H](C)[C@@H](O[C@@H]2O[C@H](C)C[C@H](N(C)C)[C@H]2O)[C@](C)(O)C[C@@H](C)CN(C)[C@H](C)[C@@H](O)[C@]1(C)O [Azithromycin, reference compound] |  | **18 ± 0.5 mm | **19 ± 0.6 mm | **17 ± 0.4 mm |  |  |  |  |  | **19 ± 0.5 mm | **17 ± 0.5 mm | 
8 | Methyl 2,3,4-tri-O-lauryl-6-O-(triphenylmethyl)-α-D-glucopyranoside [Compound 3] | 41.30% |  |  |  | 46.62% |  | less toxic |  |  | 10 ± 0.1 mm | *12 ± 0.3 mm | did not show any inhibitory activity
9 | CCCCCCCCCCCCCC(=O)O[C@@H]1[C@@H](OC(=O)CCCCCCCCCCCCC)[C@@H](OC)O[C@H](COC(c2ccccc2)(c2ccccc2)c2ccccc2)[C@H]1OC(=O)CCCCCCCCCCCCC [Compound 4, Methyl 2,3,4-tri-O-myristoyl-6-O-(triphenylmethyl)-α-D-glucopyranoside] |  |  | 10 ± 0.3 mm |  | 31.92% |  |  |  | 47.64% | 9 ± 0.5 mm | 8 ± 0.2 mm | 
